In ChEMBL document CHEMBL1147832, “Flexible synthesis and biological evaluation of novel 5-deoxyadenophorine analogues” (Bioorg Med Chem Lett, 2006):

Assays:
Saccharomyces cerevisiae = assay: Inhibition of yeast alpha glucosidase at 1 mM
Outline: (§1)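 Commercial enzymes: yeast α-glucosidase, almond β-glucosidase, green coffee bean α-galactosidase, Aspergillus β-galactosidase. Each was run at its optimum pH and temperature with the matching p-nitrophenyl glycoside at a substrate concentration equal to the calculated Km. Inhibitor was at 1 mM final. Low-pH reactions were stopped with 400 mM Na2CO3. Released p-nitrophenol was read at 405 nm, giving % inhibition.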

[1] = biological target: Alpha-galactosidase (Coffea arabica) (UniProt Q5DUH8); assay: Inhibition of green coffee alpha galactosidase at 1 mM; outline: as §1
[2] = biological target: T1, Beta-galactosidase (Aspergillus niger) (UniProt P29853); assay: Inhibition of Aspergillus beta galactosidase at 1 mM; outline: as §1
T1 sequence (whole entry): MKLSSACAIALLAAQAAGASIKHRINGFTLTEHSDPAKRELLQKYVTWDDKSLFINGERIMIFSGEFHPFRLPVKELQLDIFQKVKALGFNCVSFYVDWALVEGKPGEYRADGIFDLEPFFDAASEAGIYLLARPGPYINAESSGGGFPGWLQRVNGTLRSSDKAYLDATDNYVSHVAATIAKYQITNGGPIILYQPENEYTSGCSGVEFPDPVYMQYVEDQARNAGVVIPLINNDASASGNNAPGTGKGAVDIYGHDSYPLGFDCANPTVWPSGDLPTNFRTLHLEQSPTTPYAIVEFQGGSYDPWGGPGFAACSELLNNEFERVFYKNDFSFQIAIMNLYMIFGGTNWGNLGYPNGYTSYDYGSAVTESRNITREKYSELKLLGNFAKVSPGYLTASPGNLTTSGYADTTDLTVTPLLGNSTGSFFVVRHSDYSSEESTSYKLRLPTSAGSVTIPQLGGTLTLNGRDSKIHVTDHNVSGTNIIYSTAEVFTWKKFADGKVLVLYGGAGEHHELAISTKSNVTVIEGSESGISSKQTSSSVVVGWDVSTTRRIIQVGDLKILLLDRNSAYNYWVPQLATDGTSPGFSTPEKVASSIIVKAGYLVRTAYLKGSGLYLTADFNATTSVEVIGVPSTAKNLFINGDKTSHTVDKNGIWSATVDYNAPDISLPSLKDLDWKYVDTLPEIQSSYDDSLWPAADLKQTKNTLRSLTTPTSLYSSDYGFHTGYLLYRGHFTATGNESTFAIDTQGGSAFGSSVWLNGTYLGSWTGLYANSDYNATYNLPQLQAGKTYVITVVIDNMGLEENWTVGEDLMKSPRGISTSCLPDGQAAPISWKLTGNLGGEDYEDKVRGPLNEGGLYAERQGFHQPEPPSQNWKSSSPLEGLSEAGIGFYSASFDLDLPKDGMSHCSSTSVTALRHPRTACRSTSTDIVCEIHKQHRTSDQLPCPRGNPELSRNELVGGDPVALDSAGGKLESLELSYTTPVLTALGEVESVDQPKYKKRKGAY

[3] = Inhibition of yeast alpha glucosidase; design: species or system Saccharomyces cerevisiae
Alpha-galactosidase = Alpha-galactosidase (Coffea arabica, UniProt Q5DUH8); assay: Inhibition of green coffee alpha galactosidase
[4] = biological target: T2, Alpha-glucosidase-like (Oryza sativa Japonica Group) (UniProt A0A5S6RD55); assay: Inhibition of rice alpha glucosidase at 1 mM
T2 sequence (whole entry): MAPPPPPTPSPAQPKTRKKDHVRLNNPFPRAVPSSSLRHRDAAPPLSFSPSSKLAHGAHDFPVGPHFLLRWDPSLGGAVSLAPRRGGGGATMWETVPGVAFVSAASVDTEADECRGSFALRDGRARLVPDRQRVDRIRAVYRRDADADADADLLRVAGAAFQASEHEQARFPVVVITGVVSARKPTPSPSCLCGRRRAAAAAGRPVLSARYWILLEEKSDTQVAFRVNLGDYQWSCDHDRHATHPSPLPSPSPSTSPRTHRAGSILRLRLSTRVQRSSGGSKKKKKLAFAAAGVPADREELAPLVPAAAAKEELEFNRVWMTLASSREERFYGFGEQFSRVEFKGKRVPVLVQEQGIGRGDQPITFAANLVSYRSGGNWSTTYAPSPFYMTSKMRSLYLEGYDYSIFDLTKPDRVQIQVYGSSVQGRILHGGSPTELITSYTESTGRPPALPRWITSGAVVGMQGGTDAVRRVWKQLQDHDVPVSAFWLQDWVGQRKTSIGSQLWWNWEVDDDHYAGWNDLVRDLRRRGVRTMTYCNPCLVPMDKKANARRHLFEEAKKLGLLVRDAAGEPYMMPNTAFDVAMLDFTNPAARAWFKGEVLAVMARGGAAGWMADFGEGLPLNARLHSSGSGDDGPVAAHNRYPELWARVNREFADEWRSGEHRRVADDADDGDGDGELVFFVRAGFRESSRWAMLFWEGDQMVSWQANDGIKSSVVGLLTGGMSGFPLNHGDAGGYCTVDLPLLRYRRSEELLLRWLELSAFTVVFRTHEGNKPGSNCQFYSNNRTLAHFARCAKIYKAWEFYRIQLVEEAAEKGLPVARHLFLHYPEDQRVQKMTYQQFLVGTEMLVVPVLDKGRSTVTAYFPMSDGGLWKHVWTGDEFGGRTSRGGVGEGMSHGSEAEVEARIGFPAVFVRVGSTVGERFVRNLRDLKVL

Beta-galactosidase = biological target: T3, Beta-galactosidase (Bos taurus, UniProt Q58D55); assay: Inhibition of bovine liver beta galactosidase
T3 sequence (Q58D55 whole entry): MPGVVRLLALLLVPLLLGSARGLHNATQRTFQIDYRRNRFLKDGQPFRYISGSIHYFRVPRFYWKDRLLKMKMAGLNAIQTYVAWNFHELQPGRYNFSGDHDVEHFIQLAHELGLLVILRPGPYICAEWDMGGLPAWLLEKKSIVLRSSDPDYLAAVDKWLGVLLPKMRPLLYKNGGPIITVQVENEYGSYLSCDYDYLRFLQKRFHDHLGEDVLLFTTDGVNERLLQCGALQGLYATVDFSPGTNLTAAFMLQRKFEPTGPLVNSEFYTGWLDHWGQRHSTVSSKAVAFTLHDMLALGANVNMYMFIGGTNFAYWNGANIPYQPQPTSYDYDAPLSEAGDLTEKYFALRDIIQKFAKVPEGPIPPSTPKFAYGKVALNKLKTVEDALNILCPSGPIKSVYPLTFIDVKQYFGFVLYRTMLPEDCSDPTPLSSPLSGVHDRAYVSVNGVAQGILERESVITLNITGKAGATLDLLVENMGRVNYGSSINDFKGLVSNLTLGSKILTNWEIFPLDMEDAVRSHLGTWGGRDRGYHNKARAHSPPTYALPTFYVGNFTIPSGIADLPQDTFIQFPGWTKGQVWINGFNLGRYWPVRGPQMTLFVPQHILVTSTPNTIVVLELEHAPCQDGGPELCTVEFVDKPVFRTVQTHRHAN

Sequence of Alpha-galactosidase (Q5DUH8 whole entry): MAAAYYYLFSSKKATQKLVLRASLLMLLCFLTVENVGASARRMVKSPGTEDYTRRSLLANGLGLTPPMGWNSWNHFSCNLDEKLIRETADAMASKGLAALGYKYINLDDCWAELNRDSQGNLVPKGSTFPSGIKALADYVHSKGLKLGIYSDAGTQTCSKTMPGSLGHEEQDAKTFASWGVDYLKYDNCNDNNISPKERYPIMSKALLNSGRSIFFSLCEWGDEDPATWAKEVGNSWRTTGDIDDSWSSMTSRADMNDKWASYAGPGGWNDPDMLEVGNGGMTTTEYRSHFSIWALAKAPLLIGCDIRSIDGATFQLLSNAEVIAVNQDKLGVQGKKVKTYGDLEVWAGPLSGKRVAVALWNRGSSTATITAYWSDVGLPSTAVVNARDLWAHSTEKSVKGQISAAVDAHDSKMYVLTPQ
Sequence of Alpha-galactosidase (Coffea arabica) (Q5DUH8 as listed by the source): as the sequence (Q5DUH8 whole entry) above

| inhibition (Saccharomyces cerevisiae) [%] | inhibition [1] [%] | inhibition [2] [%] | Ki [3] [µM] | Ki (Alpha-galactosidase) [µM] | IC50 (Alpha-galactosidase) [µM] | inhibition [4] [%] | IC50 (Beta-galactosidase) [µM] | SMILES |
| --- | --- | --- | --- | --- | --- | --- | --- | --- |
| < 40 | < 40 | < 40 | – | – | – | – | – | CCCCCCC[C@@H]1C[C@H](O)[C@@H](O)[C@@H](CO)N1 |
| – | – | < 40 | 154 | 141 | – | – | – | CCCCCCC[C@@H]1C[C@@H](O)[C@@H](O)[C@@H](CO)N1 |
| – | – | < 40 | 123 | 721 | – | – | – | CC[C@@H]1C[C@@H](O)[C@@H](O)[C@@H](CO)N1 |
| < 40 | < 40 | < 40 | – | – | – | – | – | CCC[C@@H]1C[C@H](O)[C@@H](O)[C@@H](CO)N1 |
| < 40 | < 40 | < 40 | – | – | – | – | – | CCCC[C@@H]1C[C@H](O)[C@@H](O)[C@@H](CO)N1 |
| – | < 40 | < 40 | 196 | – | – | – | – | CCCCCCCCCCC[C@@H]1C[C@H](O)[C@@H](O)[C@@H](CO)N1 |
| – | – | – | – | – | 6.4 | < 40 | 34 | CC[C@@H]1C[C@H](O)[C@@H](O)[C@@H](CO)N1 |
